Reference: BindingDB's records for doi:10.1021/jm049696n (Human Biomolecular Research Institute, 2005)

Experiments:
[1] = molecular target: CYP2D6 (Homo sapiens, UniProt P10635); test: Inhibitory concentration value against human cytochrome P-450 2D6
How it was run: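 Baculovirus insect-cell microsomes coexpressing each CYP with reductase and b5, in 0.2 M potassium phosphate pH 8.0. Vivid blue substrate O-dealkylation used 5 µM substrate with 10 nM enzyme for 2B6, 10 µM with 5 nM for 2C19, 10 µM with 10 nM for 2D6, and 10 µM with 5 nM for 2E1. Inhibitor 0.02–400 or 0.14–300 µM. NADPH-generating system, 40 min at room temperature, fluorescence 405/460 nm. IC50 is the mean of three ± SD.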

[2] = molecular target: CYP3A4 (Homo sapiens, UniProt P08684); test: Inhibitory concentration value against human cytochrome P-450 3A4
How it was run: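 Human liver microsomes (0.4 mg) in 0.05 M potassium phosphate, pH 7.5, with an NADPH-generating system, DETAPAC and 3 mM MgCl2. Inhibitor at 0.02–400 µM. Started with 0.2 mM testosterone and run 30 min at 37 °C with shaking. Stopped with ethyl acetate, then extracted. 6β-hydroxytestosterone measured by reverse-phase HPLC with UV detection at 254 nm. IC50 values are the mean of at least three determinations ± SD.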

[3] = molecular target: CYP2E1 (Homo sapiens, UniProt P05181); test: Inhibitory concentration value against human cytochrome P-450 2E1
How it was run: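 Baculovirus-expressed CYP2E1 (co-expressing P450 reductase and cytochrome b5), 5 nM final, with 10 µM Vivid blue substrate in 0.2 M potassium phosphate pH 8.0. Inhibitor at eight levels from 0.02 to 400 µM, or six from 0.14 to 300 µM. Started with an NADPH-generating system, then 40 min at room temperature. O-dealkylated product read by fluorescence (ex 405/em 460 nm). IC50 is the mean of three experiments.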

Sequence of CYP2D6 (P10635 whole entry): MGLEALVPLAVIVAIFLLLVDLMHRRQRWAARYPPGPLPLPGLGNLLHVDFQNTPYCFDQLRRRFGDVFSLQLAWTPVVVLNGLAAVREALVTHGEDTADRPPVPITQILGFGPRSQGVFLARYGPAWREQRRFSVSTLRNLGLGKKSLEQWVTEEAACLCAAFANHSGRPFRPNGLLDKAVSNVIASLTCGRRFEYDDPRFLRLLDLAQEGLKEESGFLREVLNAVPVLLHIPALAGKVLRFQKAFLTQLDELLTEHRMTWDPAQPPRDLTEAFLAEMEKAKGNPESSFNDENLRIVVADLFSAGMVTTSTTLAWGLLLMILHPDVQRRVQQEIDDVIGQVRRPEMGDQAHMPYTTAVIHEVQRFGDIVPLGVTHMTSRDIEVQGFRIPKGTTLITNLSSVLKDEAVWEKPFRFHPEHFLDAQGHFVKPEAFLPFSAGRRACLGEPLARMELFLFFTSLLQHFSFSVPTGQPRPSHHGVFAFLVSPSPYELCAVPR
Sequence of CYP3A4 (P08684 whole entry): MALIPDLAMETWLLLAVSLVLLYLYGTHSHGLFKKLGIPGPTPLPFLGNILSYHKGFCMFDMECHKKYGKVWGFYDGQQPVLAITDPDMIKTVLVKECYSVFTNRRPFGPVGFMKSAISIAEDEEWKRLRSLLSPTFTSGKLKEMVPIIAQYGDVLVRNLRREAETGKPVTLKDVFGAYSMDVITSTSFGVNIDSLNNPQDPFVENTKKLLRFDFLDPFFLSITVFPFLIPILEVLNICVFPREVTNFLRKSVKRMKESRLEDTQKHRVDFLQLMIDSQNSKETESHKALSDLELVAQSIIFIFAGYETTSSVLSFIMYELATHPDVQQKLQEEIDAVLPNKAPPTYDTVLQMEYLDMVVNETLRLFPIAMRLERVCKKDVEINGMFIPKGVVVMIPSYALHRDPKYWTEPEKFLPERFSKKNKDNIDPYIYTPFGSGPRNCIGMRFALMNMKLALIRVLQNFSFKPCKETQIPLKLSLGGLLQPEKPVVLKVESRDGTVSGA
Sequence of CYP2E1 (P05181 whole entry): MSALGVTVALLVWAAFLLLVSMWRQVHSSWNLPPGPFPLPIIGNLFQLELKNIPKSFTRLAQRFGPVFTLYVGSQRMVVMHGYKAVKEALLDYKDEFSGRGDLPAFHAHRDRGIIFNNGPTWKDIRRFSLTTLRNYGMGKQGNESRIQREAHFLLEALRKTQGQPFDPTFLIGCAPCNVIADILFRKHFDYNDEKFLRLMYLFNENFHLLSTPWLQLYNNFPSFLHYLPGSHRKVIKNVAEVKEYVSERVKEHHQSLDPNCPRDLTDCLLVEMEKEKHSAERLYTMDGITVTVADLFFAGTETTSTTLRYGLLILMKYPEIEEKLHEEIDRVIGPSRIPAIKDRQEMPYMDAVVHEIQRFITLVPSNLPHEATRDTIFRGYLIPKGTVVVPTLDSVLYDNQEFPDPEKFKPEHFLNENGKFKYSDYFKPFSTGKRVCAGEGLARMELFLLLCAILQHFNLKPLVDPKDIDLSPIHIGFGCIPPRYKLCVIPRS

| IC50 [3] [µM] | SMILES | IC50 [1] [µM] | IC50 [2] [µM] |
| --- | --- | --- | --- |
|  | NCc1ccc(-c2cccnc2)s1 [US8609708, 31] | 197 | 77.5 |
| > 400 | O=NCc1ccc(-c2cccnc2)o1 [US8609708, 24] | > 400 | > 400 |
